From ChEMBL document CHEMBL3232973, “The identification of novel 5'-amino gemcitabine analogs as potent RRM1 inhibitors” (Bioorg Med Chem, 2014) come the findings set out here.

As usually defined, the inhibition is the share of the control response that was lost under treatment. As usually defined, the Ki is the equilibrium dissociation constant of an inhibitor or competing ligand from its target. A word on the Kd: it is the concentration at which binding is half-saturated.

Active and inactive are the calls of the source. The rule behind the calls is not given here.

Assay [1] addresses T1, Ribonucleoside-diphosphate reductase large subunit (Homo sapiens) (UniProt P23921).
T1 sequence (whole entry): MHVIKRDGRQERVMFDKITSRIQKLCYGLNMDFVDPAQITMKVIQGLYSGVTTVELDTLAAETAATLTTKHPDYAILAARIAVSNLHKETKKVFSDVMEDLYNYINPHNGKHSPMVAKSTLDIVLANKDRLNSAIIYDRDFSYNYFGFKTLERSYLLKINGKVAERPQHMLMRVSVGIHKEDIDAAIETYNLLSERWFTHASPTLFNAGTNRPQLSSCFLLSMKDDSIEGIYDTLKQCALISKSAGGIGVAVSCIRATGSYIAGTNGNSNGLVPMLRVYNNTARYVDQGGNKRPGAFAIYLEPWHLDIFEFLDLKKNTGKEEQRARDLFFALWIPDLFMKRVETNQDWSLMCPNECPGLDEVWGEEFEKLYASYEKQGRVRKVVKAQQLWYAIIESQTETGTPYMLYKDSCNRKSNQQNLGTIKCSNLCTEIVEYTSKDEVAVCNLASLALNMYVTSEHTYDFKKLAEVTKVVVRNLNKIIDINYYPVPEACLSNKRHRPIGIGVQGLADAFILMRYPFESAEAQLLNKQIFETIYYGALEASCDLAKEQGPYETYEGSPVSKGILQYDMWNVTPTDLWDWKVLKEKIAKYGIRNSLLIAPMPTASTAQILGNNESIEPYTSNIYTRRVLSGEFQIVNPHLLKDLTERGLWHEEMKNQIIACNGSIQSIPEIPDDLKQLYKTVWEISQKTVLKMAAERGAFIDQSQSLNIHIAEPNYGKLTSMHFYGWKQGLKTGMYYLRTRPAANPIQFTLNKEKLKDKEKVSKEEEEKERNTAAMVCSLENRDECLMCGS
As to the kind of experiment: Inhibition of RRM1 in human U2OS cells assessed as gammaH2AX induction after 2 hrs by FITC/propidium iodide-staining based flow cytometry in presence of SCH900776. In kind it is cell-based. The gist of the method: (§1)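 U2OS cells were given titrated compound overnight, then kept with or without 0.5 uM SCH 900776 for a further 2 h in the compound's presence. Cells were fixed and permeabilized in 70% ethanol, stained with FITC anti-γH2AX antibody and counterstained with propidium iodide. Read-out was flow cytometry or imaging, given as % γH2AX-positive cells.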
On the technique in general: Flow cytometry measures light scatter and fluorescence of single cells or particles in a stream.

Assay [2] has as its target T1, Ribonucleoside-diphosphate reductase large subunit (Homo sapiens). As to the kind of experiment: Inhibition of RRM1 in human U2OS cells assessed as gammaH2AX induction at 0.5 to 125 uM after 2 hrs by FITC/propidium iodide-staining based flow cytometry in presence of SCH900776. In kind it is cell-based. An outline of the steps:
as §1

For assay [3] the target is unchanged. As to the kind of experiment: Inhibition of RRM1 in human U2OS cells assessed as gammaH2AX induction at 0.5 to 125 uM after 2 hrs by FITC/propidium iodide-staining based flow cytometry in absence of SCH900776. In kind it is cell-based. The gist of the method:
as §1

Assay [4] has the same target. As to the kind of experiment: Inhibition of RRM1 in human CEM cells assessed as depletion of dCTP level at 1 uM after 2 hrs by HPLC analysis. Format: cell-based. The following applies: CCRF-CEM. An outline of the steps: (§2)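 CEM cells were treated for 2 h, with untreated cells as control. Pellets were taken up in ice-cold water and deproteinized with an equal volume of 6% TCA. Supernatants were neutralized with NH4OH, then run on ion-pair HPLC (tetrabutylammonium hydroxide/KH2PO4, pH 7.0 gradient) with UV detection at 260 nm. Pool levels are peak AUC, in triplicate.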

For assay [5], the target named is T2, Ribonucleotide reductase (Homo sapiens) (UniProt P23921+Q7LG56). As to the kind of experiment: Inhibition of human RRM1/RNR2 activity using CDP as substrate assessed as reduction of CDP consumption at 100 uM preincubated for 30 mins followed by substrate addition measured after 1 hr by NMR spectroscopy. Format: protein-complex assay. An outline of the steps: (§3)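 Human RRM1 and RNR2 were run at 27 °C in 50 mM d-Tris in D2O, pH 7.6, with 10 mM d-DTT. Compound was preincubated 30 min with active enzyme and 1 mM ATP. CDP was then added to start the reaction, which was heat-quenched after 1 h. 1H NMR measured dCDP formed and CDP consumed against control spectra. Controls were dATP, didox and gemcitabine diphosphate.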

Assay [6] in a line: Competitive binding affinity to yeast RRM1 assessed as reduction in CDP NMR signals by STD-NMR spectroscopy. Also noted: species or system Saccharomyces cerevisiae.
Assay [7] is described as follows: Binding affinity to yeast RRM1 assessed as reduction of unbound compound level by line-broadening NMR spectroscopy. Set-up: species or system Saccharomyces cerevisiae.
For assay [8], the target named is T2, Ribonucleotide reductase (Homo sapiens). As to the kind of experiment: Inhibition of human RRM1/RNR2 activity using CDP as substrate assessed as reduction of dCDP production at 100 uM preincubated for 30 mins followed by substrate addition measured after 1 hr by NMR spectroscopy. Format: protein-complex assay. The gist of the method: as §3
The target in assay [9] is T1, Ribonucleoside-diphosphate reductase large subunit (Homo sapiens). As to the kind of experiment: Inhibition of RRM1 in human CEM cells assessed as depletion of dATP level at 1 uM after 2 hrs by HPLC analysis. Format: cell-based. The settings on record: CCRF-CEM. The gist of the method: as §2
The subject of assay [10] is Saccharomyces cerevisiae. In words: Binding affinity to yeast RRM1 assessed as reduction of unbound-compound level at 200 uM by NOESY-spectroscopy.
The test system of assay [11] is Saccharomyces cerevisiae. As to the kind of experiment: Binding affinity to yeast RRM1 assessed as reduction of free compound level by line-broadening NMR spectroscopy relative to control. Set-up: scale not given: the % may be the effect or the level left.
For assay [12], the target named is T1, Ribonucleoside-diphosphate reductase large subunit (Homo sapiens). As to the kind of experiment: Inhibition of RRM1 in human CEM cells assessed as depletion of dGTP level at 1 uM after 2 hrs by HPLC analysis. Format: cell-based. The settings on record: CCRF-CEM. The gist of the method:
as §2

With `Nc1ccn([C@@H]2O[C@H](CNCc3ccco3)[C@@H](O)C2(F)F)c(=O)n1`, in assay [1], the inhibition result is “Dose-dependent effect”. The inhibition result in assay [2] and in assay [3] was “Active” each time.

With `Nc1ccn([C@@H]2O[C@H](CO)[C@@H](O)C2(F)F)c(=O)n1`, the inhibition entry in assay [2] and in assay [3] was “Active” throughout.

Take `Nc1ccn([C@@H]2O[C@H](CNCCN3CCCC3=O)[C@@H](O)C2(F)F)c(=O)n1`: the inhibition entry in assay [1] is “Dose-dependent effect”. Further, the inhibition entry in assay [2] and in [3] was “Active” throughout.

Take `Nc1ccn([C@@H]2O[C@H](CN3CCn4nccc4C3)[C@@H](O)C2(F)F)c(=O)n1`: the inhibition entry in assay [4], in assay [2], in [9], in [3] and in assay [12] was “Active” throughout. Further, the inhibition result was “Dose-dependent effect” in [1], 32% in assay [5] and 32% in assay [8]. For the same molecule, the Ki in [6] was determined as 150 µM. Besides, in assay [7], the Kd stood at 200 µM. Also, in the assay with Saccharomyces cerevisiae [10], the outcome was Active. The Activity in the assay with Saccharomyces cerevisiae [11] worked out at 27%.

Regarding `C[C@H](NC[C@H]1O[C@@H](n2ccc(N)nc2=O)C(F)(F)[C@@H]1O)c1ccnn1C`, in assay [1], the inhibition entry is “Dose-dependent effect”. Besides, the inhibition entry in assay [2] and in assay [3] was “Active” throughout.
